Activity calls are given as the source filed them. The rule behind the calls is not given here.
Experiments:
[1] = Cytotoxicity against mouse RAW264.7 cells assessed as cell viability at 30 uM after 18 hrs by MTT assay; format: cell-based; conditions: read-out: Activity
How it was run: (§1)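 MTT viability assay. RAW264.7 cells seeded at 1.0 × 10^5 cells/well; after 6 h, nonadherent cells were washed off. Adherent cells were cultured with test compound for 18 h. MTT (5 mg/mL in PBS) was added for 2 h at 37 °C. Formazan was dissolved in isopropanol with 0.04 M HCl and OD read at 570 nm (reference 655 nm).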

RAW264.7 [2] = assay: Antiinflammatory activity in mouse RAW264.7 cells assessed as inhibition of LPS-induced NO production incubated for 10 mins prior to LPS-challenge measured after 18 hrs by Griess method; format: functional, cell-based
How it was run: (§2)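 RAW264.7 cells (DMEM, 10% FBS, 37 °C, 5% CO2) seeded at 2.5 × 10^5 cells/well. After 6 h, nonadherent cells were washed off. Adherent cells were exposed to test compound for 10 min, then to LPS (E. coli 055:B5, final 10 µg/mL) for 18 h. Supernatant nitrite was measured by Griess reaction. Inhibition % = (A−B)/(A−C)×100, with C as the no-LPS control. IC50 was read graphically; N = 4, mean ± SEM. CAPE was the reference.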

RAW264.7 [3] = assay: Antiinflammatory activity in mouse RAW264.7 cells assessed as inhibition of LPS-induced NO production at 1 uM incubated for 10 mins prior to LPS-challenge measured after 18 hrs by Griess method relative to control; format: functional; how it was run: as §2
RAW264.7 [4] = assay: Antiinflammatory activity in mouse RAW264.7 cells assessed as inhibition of LPS-induced NO production at 30 uM incubated for 10 mins prior to LPS-challenge measured after 18 hrs by Griess method relative to control; format: functional; how it was run: as §2
RAW264.7 [5] = assay: Antiinflammatory activity in mouse RAW264.7 cells assessed as inhibition of LPS-induced NO production at 10 uM incubated for 10 mins prior to LPS-challenge measured after 18 hrs by Griess method relative to control; format: functional; how it was run: as §2
RAW264.7 [6] = assay: Antiinflammatory activity in mouse RAW264.7 cells assessed as inhibition of LPS-induced NO production at 3 uM incubated for 10 mins prior to LPS-challenge measured after 18 hrs by Griess method relative to control
[7] = molecular target: MAP kinase p38 (Mus musculus) (UniProt P47811+O08911+Q9WUI1+Q9Z1B7); assay: Inhibition of p38 phosphorylation in LPS-induced mouse RAW264.7 cells at 1 to 30 uM incubated for 10 mins prior to LPS-challenge measured after 30 mins by Western blot analysis; format: cell-based
How it was run: (§3)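 RAW264.7 cells (5.0 × 10^6/well) adhered for 6 h. Compound was added for 10 min, then LPS (final 10 µg/mL) for 30 min. BCA-normalized lysates, 25 µg/lane, were run on 10% SDS–PAGE and transferred to PVDF. Phospho-proteins (p-JNK, p-p38, p-STAT1 Ser727) were blocked in Blocking One-P, others (NF-κB p65) in Blocking One. Primary antibodies 1:1000 for 1 h at rt; detection by ECL.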

[8] = molecular target: T1, Signal transducer and activator of transcription 1 (Mus musculus) (UniProt P42225); assay: Inhibition of STAT1 phosphorylation in LPS-induced mouse RAW264.7 cells incubated for 10 mins prior to LPS-challenge measured after 30 mins by Western blot analysis; format: cell-based; how it was run: as §3
T1 sequence (whole entry): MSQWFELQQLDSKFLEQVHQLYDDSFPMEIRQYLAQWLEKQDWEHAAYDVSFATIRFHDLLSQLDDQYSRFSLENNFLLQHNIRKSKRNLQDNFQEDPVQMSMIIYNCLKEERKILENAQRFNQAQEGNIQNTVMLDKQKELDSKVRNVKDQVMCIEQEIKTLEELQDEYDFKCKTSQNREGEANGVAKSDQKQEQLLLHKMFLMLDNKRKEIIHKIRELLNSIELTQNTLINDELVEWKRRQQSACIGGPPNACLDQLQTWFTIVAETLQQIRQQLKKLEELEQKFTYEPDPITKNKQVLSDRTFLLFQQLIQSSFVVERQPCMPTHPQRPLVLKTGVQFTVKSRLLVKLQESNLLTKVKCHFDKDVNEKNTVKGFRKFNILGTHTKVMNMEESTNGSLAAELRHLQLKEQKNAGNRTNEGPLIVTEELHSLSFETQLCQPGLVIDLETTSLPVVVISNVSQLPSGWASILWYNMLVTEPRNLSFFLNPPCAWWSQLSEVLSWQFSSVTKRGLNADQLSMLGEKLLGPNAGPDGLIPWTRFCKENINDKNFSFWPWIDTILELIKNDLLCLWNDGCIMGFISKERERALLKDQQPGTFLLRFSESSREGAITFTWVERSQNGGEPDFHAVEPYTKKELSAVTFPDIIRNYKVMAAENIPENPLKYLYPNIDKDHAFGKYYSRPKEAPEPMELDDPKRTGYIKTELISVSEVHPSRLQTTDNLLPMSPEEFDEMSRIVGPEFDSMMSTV

RAW264.7 [9] = assay: Inhibition of SAPK/JNK phosphorylation in LPS-induced mouse RAW264.7 cells at 1 to 30 uM incubated for 10 mins prior to LPS-challenge measured after 30 mins by Western blot analysis; format: cell-based; how it was run: as §3
RAW264.7 [10] = assay: Antiinflammatory activity in mouse RAW264.7 cells assessed as inhibition of LPS-induced iNOS expression at 1 to 30 uM incubated for 10 mins prior to LPS-challenge measured after 12 hrs by Western blot analysis; format: functional, cell-based
How it was run: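 RAW264.7 cells (5.0 × 10^6/well, 6-well) adhered for 6 h. Compound was added for 10 min, then LPS (final 10 µg/mL) for 12 h. Lysates were sonicated and normalized by BCA. 50 µg protein/lane was run on 10% SDS–PAGE and transferred to PVDF. Blots were probed for iNOS and β-actin (primary 1:1000, HRP secondary 1:5000) and detected by ECL.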

[11] = Cytotoxicity against mouse RAW264.7 cells assessed as cell viability at 10 uM after 18 hrs by MTT assay; format: cell-based; conditions: read-out: Activity; how it was run: as §1
[12] = Cytotoxicity against mouse RAW264.7 cells assessed as cell viability at 3 uM after 18 hrs by MTT assay; format: cell-based; conditions: read-out: Activity; how it was run: as §1

Row | Compound | viability at 18 h, 30 µM [1] [%] | IC50 (RAW264.7 [2]) [µM] | inhibition at 1 µM (RAW264.7 [3]) [%] | inhibition at 30 µM (RAW264.7 [4]) [%] | inhibition at 10 µM (RAW264.7 [5]) [%] | inhibition at 3 µM (RAW264.7 [6]) [%] | inhibition [7] | inhibition [8] | inhibition (RAW264.7 [9]) | inhibition (RAW264.7 [10]) | viability at 18 h, 10 µM [11] [%] | viability at 18 h, 3 µM [12] [%]
1 | CCCC(=O)c1c(O)c2c(c3c([C@@H](O)CC)cc(=O)oc13)OC(C)(C)C=C2 [DEACETYLMAMMEA E/BC CYCLO D] | 107 | 19.7 | 15.1 | 62.3 | 33.1 | 20.2 | – | – | – | – | – | –
2 | CCCC(=O)c1c2c(c3oc(=O)cc(CCC)c3c1O)C=CC(C)(C)O2 | – | > 30 | – | 13.8 | 9.9 | – | – | – | – | – | – | –
3 | CC[C@H](O)c1cc(=O)oc2c(CC=C(C)C)c(O)c(C(=O)CC(C)C)c(O)c12 [KAYEASSAMIN G] | 83.7 | 0.8 | 51 | 72.3 | 81.5 | 55.9 | inactive | Dose-dependent effect | inactive | Active | – | –
4 | CCC(C)C(=O)c1c2c(c3oc(=O)cc(-c4ccccc4)c3c1O)C=CC(C)(C)O2 (configuration not stated) | – | > 30 | – | 18.3 | 12.9 | – | – | – | – | – | – | –
5 | CC[C@H](OC(C)=O)c1cc(=O)oc2c(C(=O)CC(C)C)c(O)c(C/C=C(\C)CCC=C(C)C)c(O)c12 [MAMMEASIN B] | 13.6 | 6.4 | 0.6 | 88.2 | 64.7 | 31.1 | – | – | – | – | 20.2 | 60.3
6 | CC[C@H](O)c1cc(=O)oc2c(C(=O)CC(C)C)c(O)c(C/C=C(\C)CCC=C(C)C)c(O)c12 [SURANGIN D] | 104 | 6.2 | 22.7 | 74 | 55.4 | 41.1 | – | – | – | – | – | –
7 | Oc1ccc(-c2nc(-c3ccncc3)c(-c3ccc(F)cc3)[nH]2)cc1 [SB-202190] | 81.4 | 16 | – | 70.2 | 36.8 | – | – | – | – | – | – | –
8 | CCCC(=O)c1c2c(c3oc(=O)cc(-c4ccccc4)c3c1O)C=CC(C)(C)O2 | – | > 30 | – | 14.3 | 9.4 | – | – | – | – | – | – | –
9 | CCC(C)C(=O)c1c(O)c(CC=C(C)C)c2oc(=O)cc([C@@H](O)CC)c2c1O (some centres not stated) [KAYEASSAMIN F] | 31.5 | 6 | 31.4 | 63.1 | 60.7 | 41.3 | – | – | – | – | 55.2 | –
10 | O=C(/C=C/c1ccc(O)c(O)c1)OCCc1ccccc1 [CAFFEIC ACID PHENETHYL ESTER] | 15.6 | 3.8 | 5.4 | 100 | 98.4 | 45.7 | – | – | – | – | 76.4 | –
11 | CCCC(=O)c1c(O)c(CC=C(C)C)c2oc(=O)cc(-c3ccccc3)c2c1O [MAMMEA A/AC] | 96.8 | 13 | 0.6 | 67.6 | 46.9 | 14.2 | – | – | – | – | – | –
12 | CCC(C)C(=O)c1c(O)c(C/C=C(\C)CCC=C(C)C)c(O)c2c([C@H](CC)OC(C)=O)cc(=O)oc12 (some centres not stated) [SURANGIN B] | 18.1 | 5 | 8.5 | 91.1 | 74.3 | 35.7 | – | – | – | – | 42.3 | 67.1
13 | CCCC(=O)c1c(O)c(CC=C(C)C)c2oc(=O)cc([C@@H](O)CC)c2c1O [KAYEASSAMIN E] | 42.2 | 6.1 | 38.7 | 63.8 | 67.1 | 38.8 | – | – | – | – | 42.8 | –
14 | CCCc1cc(=O)oc2c3c(c(C(=O)C(C)CC)c(O)c12)OC(C)(C)C=C3 (configuration not stated) | – | > 30 | – | 13.3 | 10.6 | – | – | – | – | – | – | –
15 | CCC(C)C(=O)c1c(O)c(C/C=C(\C)CCC=C(C)C)c(O)c2c([C@@H](O)CC)cc(=O)oc12 (some centres not stated) [SURANGIN C] | 42.9 | 6.8 | 18.1 | 71.3 | 56.7 | 40.8 | – | – | – | – | 61.7 | –
16 | CCCC(=O)c1c(O)c(C/C=C(\C)CCC=C(C)C)c(O)c2c([C@@H](O)CC)cc(=O)oc12 [KAYEASSAMIN A] | 82.4 | 26.6 | 5 | 56.6 | 29.7 | 15 | – | – | – | – | – | –
17 | CCC(C)C(=O)c1c(O)c(CC=C(C)C)c(O)c2c([C@H](CC)OC(C)=O)cc(=O)oc12 (some centres not stated) | 11 | 7.9 | -1.5 | 89.1 | 50.5 | 24.2 | – | – | – | – | 29.9 | 55.3

Source: ChEMBL document CHEMBL2062365, “Suppressive effects of coumarins from Mammea siamensis on inducible nitric oxide synthase expression in RAW264.7 cells” (Bioorg Med Chem, 2012)
